In the library only some 5.2% were active in any assay of this set; here they are far more common.
HCV core dimer = inhibitors of HCV core protein dimerization, primary screen, biochemical, TR-FRET, high-throughput | TR-FRET GST/Flag-core106 dimerization, 1536-well | inhibition, % at 5 µM | 300,000 tested, 0.33% active;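 active means inhibition above the mean of all tested compounds plus 3 SD, set per screening campaign, cut at about 45% in these data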
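Assay system: GST-tagged and Flag-tagged HCV core protein residues 1-106 / Times: compound-protein-antibody incubation 4 h at 22.5 °C / Signal: time-resolved FRET, ex 340 nm, em 617 and 671 nm / Evaluation: % inhibition based on acceptor/donor emission ratio / Benchmarks: wells lacking GST-core106 and wells with excess unlabelled core106 / Repeats: singlicate, one well per compound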
ALR inh = inhibitors of human ALR sulfhydryl oxidase, primary screen, biochemical, H2O2 detection, HRP-luminol luminescence, single point | FAD-linked sulfhydryl oxidase ALR (Homo sapiens), P55789 | purified ALR, DTT oxidation | AID 485317, 2010 | 290,000 tested, 3.8% active | inhibition, % (no concentration beside the values);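 active means mean replicate inhibition above about 79%, with every replicate also reaching it, limit read from the data; inconclusive means only one of the two criteria met; inactive means mean below limit and not every replicate reaching it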
Target sequence (P55789 whole entry, looked up): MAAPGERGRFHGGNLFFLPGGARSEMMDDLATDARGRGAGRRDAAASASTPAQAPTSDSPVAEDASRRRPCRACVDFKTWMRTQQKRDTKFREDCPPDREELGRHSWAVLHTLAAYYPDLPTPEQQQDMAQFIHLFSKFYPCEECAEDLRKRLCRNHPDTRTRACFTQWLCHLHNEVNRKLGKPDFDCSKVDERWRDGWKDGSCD
EBNA-1 inhibitor = EBNA-1 DNA-binding inhibitors, primary screen, biochemical, fluorescence polarization; 300,000 tested, 0.34% active; AID 1950, 2009; inhibition, % at 14.8 µM; in the data active means inhibition above about 28%
M18AAP inhibitor = PfM18AAP inhibitors, malaria aminopeptidase, primary screen, biochemical, QFRET, recombinant enzyme; M18 aspartyl aminopeptidase (Plasmodium falciparum 3D7); H-Glu-NHMec fluorogenic cleavage; inhibition, % at 7.35 µM; 290,000 tested, 1.2% active;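 active means inhibition above the campaign mean inhibition over all tested compounds plus 3 SD, cut at about 28% in these data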;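 further: 0% = plate median of test compound wells and 100% = 2 mM ZnCl2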
ZTA DNA inh = counter-screen for EBNA-1 inhibitors: inhibitors of Epstein-Barr virus ZTA | AID 2234 | P03206 | ZTA-DNA binding, fluorescence polarization | inhibition, % at 11 µM | 320,000 tested, 0.15% active; in the data active means inhibition above about 33%
Target sequence (P03206 whole entry, looked up): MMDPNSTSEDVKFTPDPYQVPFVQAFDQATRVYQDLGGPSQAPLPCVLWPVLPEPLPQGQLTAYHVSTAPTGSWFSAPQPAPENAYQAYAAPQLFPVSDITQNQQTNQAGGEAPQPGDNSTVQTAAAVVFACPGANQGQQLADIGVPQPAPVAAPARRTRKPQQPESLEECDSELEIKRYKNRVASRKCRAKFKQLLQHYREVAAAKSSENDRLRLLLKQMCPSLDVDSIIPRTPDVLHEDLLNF
NS3 helicase inh = inhibitors of HCV NS3 helicase, primary screen, biochemical, Cy5 molecular beacon fluorescence | Hepatitis C virus NS3 helicase | inhibition, % at 10.9 µM | 290,000 tested, 0.56% active | NS3 helicase DNA unwinding;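 active means inhibition above the mean of all tested compounds plus 3 SD, set per campaign, cut at about 35% in these data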;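 further: 0% = DMSO wells and 100% = thioflavine S control wells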
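System: Hepatitis C virus NS3 helicase domain fragment enzyme | Reagent: Annealed dual-labelled DNA beacon duplex, ATP-started | Compound dosing: 10.9 µM single point, 0.8% DMSO | Incubation: 1 h reaction at 25 °C, ATP-initiated | Technique: Cy5 fluorescence | Evaluation: Percent inhibition from t60/t0 fluorescence ratio | Benchmarks: Low DMSO, high thioflavine S at 110 µM | Replication: Singlicate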
Starred values were filed as active, the others as inactive.

`COc1ccc(-c2nnc(SCC(=O)N3CCCC3)o2)cc1OC` gave HCV core dimer -1, ALR inh -4, EBNA-1 inhibitor -7, M18AAP inhibitor -1, ZTA DNA inh -3 and NS3 helicase inh -2.
O=C(O)c1ccc(NC(=S)NC(=O)c2ccc(-c3ccc(Br)cc3)o2)cc1 was read as HCV core dimer -30, ALR inh 93*, EBNA-1 inhibitor 7, M18AAP inhibitor 11, ZTA DNA inh 12 and NS3 helicase inh 18.
For O=C(Nc1ccccc1)Oc1cccc(Br)c1 the results were HCV core dimer -2, ALR inh -6, EBNA-1 inhibitor 7, M18AAP inhibitor 0, ZTA DNA inh 10 and NS3 helicase inh 0.
`CCOC(=O)c1c(Cc2ccccc2)c[nH]c1C` gave HCV core dimer 1, ALR inh 95*, EBNA-1 inhibitor 11, M18AAP inhibitor 1, ZTA DNA inh 15 and NS3 helicase inh -2.
Nc1nnc(SCC(=O)N2CCN(c3cccc(Cl)c3)CC2)n1-c1ccccc1 was read as HCV core dimer 0, ALR inh 6, EBNA-1 inhibitor 2, M18AAP inhibitor 7, ZTA DNA inh 8 and NS3 helicase inh 6.
O=C(CSC1=NS(=O)(=O)c2ccccc2N1)Nc1ccc(F)cc1 was read as HCV core dimer 0, ALR inh 97*, EBNA-1 inhibitor 1 and ZTA DNA inh -5.
`CCCC1(c2ccccc2)NC(=O)N(CCN2C(=O)c3ccccc3C2=O)C1=O` (stereo not drawn) gave HCV core dimer 3, ALR inh -3, EBNA-1 inhibitor -13, M18AAP inhibitor -1, ZTA DNA inh -17 and NS3 helicase inh 3.
O=C(NCC1OCCc2ccccc21)c1ccc(NC(=O)c2ccc(Cl)cc2)cc1 (stereo not drawn) was read as HCV core dimer 5, ALR inh 7, EBNA-1 inhibitor 32*, M18AAP inhibitor 2, ZTA DNA inh 1 and NS3 helicase inh -3.
Cc1ccc(C(=O)N2CCN=C2SCc2ccc([N+](=O)[O-])cc2)cc1 was read as HCV core dimer -2, ALR inh 99*, EBNA-1 inhibitor 0, M18AAP inhibitor 8, ZTA DNA inh -27 and NS3 helicase inh -9.
For Oc1ccc(/C=N/NC(=S)NCc2ccco2)cc1 the results were HCV core dimer -3, ALR inh 99*, EBNA-1 inhibitor 1, M18AAP inhibitor 3, ZTA DNA inh 12 and NS3 helicase inh 8.
`CCOCCCNC(=O)C1CCN(S(=O)(=O)CC)CC1` gave HCV core dimer -1, ALR inh 1, EBNA-1 inhibitor 6, M18AAP inhibitor 2, ZTA DNA inh 4 and NS3 helicase inh -12.
Screening NC(=O)c1ccc(NC(=O)CNC(c2ccccc2)c2ccccc2)cc1 returned HCV core dimer 11, EBNA-1 inhibitor -1, M18AAP inhibitor 0, ZTA DNA inh 1 and NS3 helicase inh -5.
N#C/C(=C\c1cccnc1)C(=O)Nc1ccccc1 was read as HCV core dimer 3, ALR inh 1, EBNA-1 inhibitor 5, M18AAP inhibitor 4, ZTA DNA inh 8 and NS3 helicase inh -2.
COCCn1c(SCC(=O)Nc2ccc(C(N)=O)cc2)nc2c([nH]c3ccccc32)c1=O was read as HCV core dimer -2, ALR inh 99*, EBNA-1 inhibitor -6, M18AAP inhibitor -13, ZTA DNA inh -12 and NS3 helicase inh -3.
For CCN(CC)c1ccc(NC(=O)CN2C(=O)CC(C)(C)S(=O)(=O)c3ccccc32)c(C)c1 the results were HCV core dimer -8, ALR inh 99*, EBNA-1 inhibitor 8, M18AAP inhibitor 11, ZTA DNA inh -4 and NS3 helicase inh -8.
For COc1ccccc1N(Cc1cc(=O)[nH]c2ccccc12)C(C)=O the results were HCV core dimer 6, EBNA-1 inhibitor 2, M18AAP inhibitor 0, ZTA DNA inh 7 and NS3 helicase inh 15.
Screening CCOCc1nnc(NC(=O)C2CC(=O)N(CCc3ccc(F)cc3)C2)s1 (stereo not drawn) returned HCV core dimer 2, EBNA-1 inhibitor -7, M18AAP inhibitor 6, ZTA DNA inh 13 and NS3 helicase inh -2.
`CSc1cccc(NC(=O)CCCn2c(=O)c3cccn3c3cccnc32)c1` gave HCV core dimer 3, ALR inh -24, EBNA-1 inhibitor 2, M18AAP inhibitor -1, ZTA DNA inh 6 and NS3 helicase inh -6.
`Cc1c(NC(=O)C(C)Oc2ccc(Br)cc2Cl)c(=O)n(-c2ccccc2)n1C` (stereo not drawn) gave HCV core dimer -7, ALR inh -3, EBNA-1 inhibitor 6 and ZTA DNA inh 10.
Screening CCN(CC)c1ccc(/C=N/NC(=S)NCc2ccco2)cc1 returned HCV core dimer -6, ALR inh 99*, EBNA-1 inhibitor -19, M18AAP inhibitor 4, ZTA DNA inh 4 and NS3 helicase inh -7.
For CC1CCN(CCCNC(=O)c2ccc3c(Cl)c4c(nc3c2)CCCC4)CC1 the results were HCV core dimer -1, ALR inh 90*, EBNA-1 inhibitor -12, M18AAP inhibitor -1, ZTA DNA inh -11 and NS3 helicase inh -37.
For Cc1cc(Nc2ccc(O)cc2)ccc1N the results were ALR inh inconclusive and ZTA DNA inh -9.
`Cc1cccc(NC(=O)CSc2ncnc3nc[nH]c23)c1` gave HCV core dimer 5, ALR inh 90*, EBNA-1 inhibitor -6, M18AAP inhibitor -5, ZTA DNA inh 18 and NS3 helicase inh 9.
`CN1/C(=C\C=N\NC(=O)c2cccnc2)C(C)(C)c2ccccc21` gave HCV core dimer -24, ALR inh 98*, EBNA-1 inhibitor -12, M18AAP inhibitor 5, ZTA DNA inh -13 and NS3 helicase inh 9.
For COc1ccc(NC(NC(=O)c2cccnc2)C(Cl)(Cl)Cl)cc1 (stereo not drawn) the results were HCV core dimer -8, ALR inh 99*, EBNA-1 inhibitor -13, M18AAP inhibitor -4, ZTA DNA inh 9 and NS3 helicase inh -7.
`CCN(C(=O)CSc1nc(-c2ccccc2)c(-c2ccccc2)[nH]1)C1CCS(=O)(=O)C1` (stereo not drawn) gave HCV core dimer -1, ALR inh 99*, EBNA-1 inhibitor -15, M18AAP inhibitor -7, ZTA DNA inh -14 and NS3 helicase inh -2.
O=C(CCCN1C(=O)/C(=C/c2cccs2)SC1=S)Nc1cccc(C(=O)O)c1 was read as HCV core dimer 4, ALR inh -21, EBNA-1 inhibitor -10, M18AAP inhibitor 3, ZTA DNA inh -16 and NS3 helicase inh 18.
For Cc1cccc(-n2c(O)c(C=Nc3ccccc3O)c3ccccc3c2=O)n1 the results were HCV core dimer -10, ALR inh 98*, EBNA-1 inhibitor -10, M18AAP inhibitor 7, ZTA DNA inh -5 and NS3 helicase inh 4.

Screening results from PubChem.
